In ChEMBL document CHEMBL2375279, “Synthesis and biological evaluation of helioxanthin analogues” (Bioorg Med Chem, 2013):
Active and inactive are the calls of the source. The rule behind the calls is not given here.

Columns and labels:
Hepatitis B virus [1] = test: Antiviral activity against Hepatitis B virus infected in human HepA2 cells assessed as inhibition of viral surface antigen production after 2 days by enzyme immunoassay; type: functional, organism-based; details: for EC50: HepA2, 48 h
Outline: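 HepA2 cells (HepG2 transfected with two tandem HBV genome repeats, secreting HBsAg) were seeded at 3 × 10^4 per well (96-well) or 1 × 10^5 per well (24-well) in DMEM with 10% FCS for 24 h. They were washed twice with PBS pH 7.0 and treated with graded concentrations in serum-free DMEM for 48 h. Medium HBsAg was measured by enzyme immunoassay. EC50 is the concentration giving 50% of untreated HBsAg. Mean ± S.D., n = 3.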

[2] = Cytotoxicity against human HepA2 cells after 2 days by MTT assay; type: cell-based
Outline: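 HepA2 cells were seeded in DMEM with 10% FCS, attached for 24 h, washed with PBS pH 7.0, and then exposed to various compound concentrations in serum-free DMEM for 48 h. Viable cell number in each well was then determined by MTT assay.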

Hepatitis B virus [3] = test: Antiviral activity against Hepatitis B virus infected in human HepA2 cells assessed as inhibition of viral core promoter activity at 3 uM after 24 hrs by luciferase reporter gene assay; details: HepA2, 24 h
Hepatitis B virus [4] = test: Antiviral activity against Hepatitis B virus infected in human 1.3ES2 cells assessed as reduction of large HBsAg mRNA level after 48 hrs by Northern blot analysis; type: functional, organism-based
Outline: (§1)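 1.3ES2 cells were grown to confluence in DMEM with 10% FCS, then switched to serum-free DMEM containing compound (0, 1.0 or 5.0 µM) for 48 h. Total RNA was extracted by phenol/guanidinium isothiocyanate, denatured in 2.2 M formaldehyde and run on a 1.2% agarose formaldehyde gel. It was blotted to nylon and probed with a 32P full-length HBV probe. The 3.5 kb and 2.4/2.1 kb bands were normalized to GAPDH.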

Hepatitis B virus [5] = test: Antiviral activity against Hepatitis B virus infected in human 1.3ES2 cells assessed as reduction of middle/major HBsAg mRNA level after 48 hrs by Northern blot analysis; type: functional, organism-based; outline: as §1
Hepatitis B virus [6] = test: Antiviral activity against Hepatitis B virus infected in human 1.3ES2 cells assessed as inhibition of viral DNA replication after 72 hrs by RT-PCR analysis; type: functional, organism-based
Outline: (§2)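 1.3ES2 cells (HepG2 clone stably carrying a 1.3-fold HBV ayw genome) were seeded in 100 mm dishes, then exposed to compound (0, 1.0 or 5.0 µM) in serum-free DMEM for 72 h. Virion-associated HBV DNA in the medium was quantified by real-time PCR against a plasmid standard curve (10^3–10^7 copies), with 45 cycles of 95 °C 12 s and 54 °C 20 s. Mean ± S.D., n = 3.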

Hepatitis B virus [7] = test: Antiviral activity against Hepatitis B virus infected in human 1.3ES2 cells assessed as reduction of HBeAg mRNA and pregenomic RNA level after 48 hrs by Northern blot analysis; type: functional, organism-based; outline: as §1
Hepatitis B virus [8] = test: Antiviral activity against Hepatitis B virus infected in human HepA2 cells assessed as inhibition of viral core promoter activity after 24 hrs by luciferase reporter gene assay
Hepatitis B virus [9] = test: Antiviral activity against Hepatitis B virus infected in human HepA2 cells assessed as inhibition of viral core promoter activity at 0.03 uM after 24 hrs by luciferase reporter gene assay; details: HepA2, 24 h
Hepatitis B virus [10] = test: Antiviral activity against Hepatitis B virus infected in human 1.3ES2 cells assessed as reduction of viral RNA level at 5 uM after 48 hrs by Northern blot analysis; type: functional, organism-based; outline: as §1
Hepatitis B virus [11] = test: Antiviral activity against Hepatitis B virus infected in human 1.3ES2 cells assessed as inhibition of viral DNA replication at 5 uM after 72 hrs by RT-PCR analysis; type: functional, organism-based; outline: as §2

Structure (SMILES) | EC50 (Hepatitis B virus [1]) | CC50 at 48 h [2] | also measured
CC(=O)OCc1cc2ccc3c(c2c(-c2ccc(OC(C)=O)c(OC(C)=O)c2)c1COC(C)=O)OCO3 | > 12.5 µM | > 12.5 µM | 
CCCCCC(=O)OCc1cc2ccc3c(c2c(-c2ccc4c(c2)OCO4)c1COC(=O)CCCCC)OCO3 | 1.9 µM | > 12.5 µM | 
COc1ccc(-c2c(CO)c(COC(C)=O)cc3ccc4c(c23)OCO4)cc1OC | 3.7 µM | > 12.5 µM | 
COc1ccc(-c2c(COC(C)=O)c(COC(C)=O)cc3ccc4c(c23)OCO4)cc1OC | 3.03 µM | > 12.5 µM | 
N#CCCN1Cc2c(cc3ccc4c(c3c2-c2ccc3c(c2)OCO3)OCO4)C1=O | > 6 µM | > 12.5 µM | 
CC(=O)OCc1cc2ccc3c(c2c(-c2ccc(O)c(OC(C)=O)c2)c1COC(C)=O)OCO3 | > 12.5 µM | > 12.5 µM | 
O=C1OCc2cc3ccc4c(c3c(-c3ccc(O)c(O)c3)c21)OCO4 | 3.4 µM | > 12.5 µM | 
CC(=O)Oc1cc(-c2c3c(cc4ccc5c(c24)OCO5)C(=O)OC3)ccc1OCCCCCCCCC#N | > 12.5 µM | > 12.5 µM | 
CCCCCC(=O)OCc1cc2ccc3c(c2c(-c2ccc(OC)c(O)c2)c1CO)OCO3 | 1.97 µM | > 12.5 µM | 
CCCCCOC(=O)CN1Cc2c(cc3ccc4c(c3c2-c2ccc3c(c2)OCO3)OCO4)C1=O | > 12.5 µM | 3.05 µM | 
COc1cc(-c2c(CO)c(COC(C)=O)cc3ccc4c(c23)OCO4)ccc1O | > 12.5 µM | > 12.5 µM | 
COc1ccc(-c2c(COC(C)=O)c(COC(C)=O)cc3ccc4c(c23)OCO4)cc1OC(C)=O | 0.65 µM | > 12.5 µM | 
CCCCCC(=O)OCc1cc2ccc3c(c2c(-c2ccc(OC)c(O)c2)c1COC(=O)CCCCC)OCO3 | 3.33 µM | > 12.5 µM | 
COc1cc(-c2c(CO)c(CO)cc3ccc4c(c23)OCO4)ccc1O | 2.73 µM | > 12.5 µM | 
COc1cc(-c2c3c(cc4ccc5c(c24)OCO5)COC3=O)ccc1O | 3.94 µM | > 12.5 µM | 
COc1ccc(-c2c3c(cc4ccc5c(c24)OCO5)C(=O)OC3)cc1OC | > 6 µM |  | 
CCCCCC(=O)OCc1cc2ccc3c(c2c(-c2ccc4c(c2)OCO4)c1CO)OCO3 | 1.9 µM | > 12.5 µM | 
COc1ccc(-c2c3c(cc4ccc5c(c24)OCO5)COC3=O)cc1O | 1.74 µM | > 12.5 µM | 
CCCCCCCCOC(=O)CN1Cc2c(cc3ccc4c(c3c2-c2ccc3c(c2)OCO3)OCO4)C1=O | > 6 µM | > 12.5 µM | 
CCCCCC(=O)OCc1cc2ccc3c(c2c(-c2ccc(OC)c(OC)c2)c1CO)OCO3 | > 12.5 µM | > 12.5 µM | 
O=C(O)CN1Cc2c(cc3ccc4c(c3c2-c2ccc3c(c2)OCO3)OCO4)C1=O | > 6 µM | > 12.5 µM | 

Structure (SMILES) | EC50 (Hepatitis B virus [1]) | CC50 at 48 h [2] | also measured
COc1cc(-c2c(COC(C)=O)c(COC(C)=O)cc3ccc4c(c23)OCO4)ccc1O | > 12.5 µM | > 12.5 µM | 
CCCCCC(=O)OCc1cc2ccc3c(c2c(-c2ccc(O)c(O)c2)c1COC(=O)CCCCC)OCO3 | > 12.5 µM | > 12.5 µM | 
O=C1OCc2c1cc1ccc3c(c1c2-c1ccc2c(c1)OCO2)OCO3 [HELIOXANTHIN] |  |  | inhibition at 3 µM (Hepatitis B virus [3]): 30%
N#CCCCCCCCCOc1ccc(-c2c3c(cc4ccc5c(c24)OCO5)C(=O)OC3)cc1O | > 12.5 µM | > 12.5 µM | 
COc1ccc(-c2c(CO)c(CO)cc3ccc4c(c23)OCO4)cc1O | 0.67 µM | > 12.5 µM | 
N#Cc1cc2ccc3c(c2c(-c2ccc4c(c2)OCO4)c1C#N)OCO3 | > 6 µM | > 12.5 µM | 
CC(=O)OCc1cc2ccc3c(c2c(-c2ccc(O)c(O)c2)c1COC(C)=O)OCO3 | > 12.5 µM | > 12.5 µM | 
CCCCCC(=O)OCc1cc2ccc3c(c2c(-c2ccc(OC)c(OC(=O)CCCCC)c2)c1COC(=O)CCCCC)OCO3 | > 12.5 µM | > 12.5 µM | 
CCCCCC(=O)OCc1cc2ccc3c(c2c(-c2ccc(O)c(OC)c2)c1COC(=O)CCCCC)OCO3 | > 12.5 µM | > 12.5 µM | 
COc1cc(-c2c3c(cc4ccc5c(c24)OCO5)C(=O)OC3)ccc1O |  | > 12.5 µM | 
COc1ccc(-c2c(CO)c(COC(C)=O)cc3ccc4c(c23)OCO4)cc1O | 0.49 µM | > 12.5 µM | 
O=C1OCc2c1cc1ccc3c(c1c2-c1ccc2c(c1)OC(F)(F)O2)OCO3 | 0.38 µM | > 12.5 µM | 
COC(=O)CN1Cc2c(cc3ccc4c(c3c2-c2ccc3c(c2)OCO3)OCO4)C1=O | 0.86 µM | > 12.5 µM | 
COc1ccc(-c2c3c(cc4ccc5c(c24)OCO5)C(=O)OC3)cc1OC(C)=O | 0.06 µM | > 12.5 µM | Activity (Hepatitis B virus [4]): Dose-dependent effect; Activity (Hepatitis B virus [5]): Dose-dependent effect; inhibition (Hepatitis B virus [1]): Dose-dependent effect; inhibition (Hepatitis B virus [6]): Dose-dependent effect; Activity (Hepatitis B virus [7]): Dose-dependent effect; inhibition (Hepatitis B virus [8]): Dose-dependent effect; inhibition at 0.03 µM (Hepatitis B virus [9]): 40%
COc1cc(-c2c(COC(C)=O)c(COC(C)=O)cc3ccc4c(c23)OCO4)ccc1OC(C)=O | 2.77 µM | > 12.5 µM | 
COc1ccc(-c2c(CO)c(CO)cc3ccc4c(c23)OCO4)cc1OC | > 12.5 µM | > 12.5 µM | 
OCc1cc2ccc3c(c2c(-c2ccc(O)c(O)c2)c1CO)OCO3 | > 12.5 µM | > 12.5 µM | 
COc1cc(-c2c3c(cc4ccc5c(c24)OCO5)C(=O)OC3)ccc1OC(C)=O | > 6 µM | > 12.5 µM | Activity (Hepatitis B virus [10]): inactive; inhibition (Hepatitis B virus [11]): inactive
CC(=O)OCc1cc2ccc3c(c2c(-c2ccc4c(c2)OCO4)c1CO)OCO3 |  | > 12.5 µM | 
O=C1c2cc3ccc4c(c3c(-c3ccc5c(c3)OCO5)c2CN1CCO)OCO4 | > 6 µM | > 12.5 µM | 
